The term TGI denotes the reduction of tumour growth relative to the control group.

For series [1], the system named is CT26. The series can be described thus: Antitumor immunity against mouse CT26 cells implanted in BALB/c mouse assessed as increase in infiltration of CD8+ T cytotoxic lymphocytes at 25 ug, ip administered once a week for 23 days by flow cytometry analysis. It is filed as functional, organism-based. The following applies: dose 25.0 µg, time 23.0 day. The gist of the method: (§1)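 CT26-bearing BALB/c mice (n = 5) were treated ip once weekly with agonist, alone or with anti-PD-1 (200 μg, twice weekly). Tumours were harvested 23 days after implantation, enzymatically and mechanically dissociated into single cells, and stained for surface markers plus intracellular FoxP3 after fixation/permeabilisation. Cells were gated within CD45⁺ for CD11c⁺ DCs, CD11b⁺F4/80⁺MHCII⁺ (M1), CD206⁺ (M2), CD3/CD4/CD8, and CD4⁺CD25⁺FoxP3⁺ Treg, then analysed by flow cytometry.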
(Flow cytometry measures light scatter and fluorescence of single cells or particles in a stream.)

Series [2] addresses T1, TLR7 and TLR8 (Homo sapiens) (UniProt Q9NYK1+Q9NR97). Nature of the series: Agonist activity at human TLR7/8 expressed in human PBMC cells assessed as induction of IL-6 production by measuring concentration required to induce maximal response incubated for 12 hrs by multiplexed immunoassay. It is filed as cell-based. The settings on record: filed as agonist. The gist of the method: (§2)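 Healthy-volunteer PBMCs from a single donor were isolated by Ficoll−Hypaque gradient and plated at 2.0 × 10⁶ cells/mL. They were stimulated for 12 h with escalating compound concentrations. Supernatants were assayed in duplicate on a 41-analyte magnetic bead cytokine/chemokine panel read by Luminex. EC_max is the concentration giving maximal cytokine induction.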

Series [3] has as its target T1, TLR7 and TLR8 (Homo sapiens). Nature of the series: Agonist activity at human TLR7/8 expressed in human PBMC cells assessed as induction of G-CSF production by measuring concentration required to induce maximal response incubated for 12 hrs by multiplexed immunoassay. It is filed as cell-based. The following applies: filed as agonist. The procedure, abridged:
as §2

In series [4] the test system is CT26. The series can be described thus: Antitumor immunity against mouse CT26 cells implanted in BALB/c mouse assessed as increase in infiltration of CD4+ TH1 cells at 25 ug, ip administered once a week for 23 days by flow cytometry analysis. The following applies: dose 25.0 µg, time 23.0 day. It counts as functional, organism-based. The gist of the method:
as §1

Series [5] addresses T1, TLR7 and TLR8 (Homo sapiens). The series can be described thus: Agonist activity at human TLR7/8 expressed in human PBMC cells assessed as induction of INF-gamma production by measuring concentration required to induce maximal response incubated for 12 hrs by multiplexed immunoassay. The following applies: filed as agonist. It counts as cell-based. The procedure, abridged:
as §2

Series [6] has the same target. The series can be described thus: Agonist activity at human TLR7/8 expressed in human PBMC cells assessed as induction of IL-12p40 production by measuring concentration required to induce maximal response incubated for 12 hrs by multiplexed immunoassay. It counts as cell-based. The following applies: filed as agonist. The procedure, abridged: as §2
Series [7] has the same target. Nature of the series: Agonist activity at human TLR7/8 expressed in human PBMC cells assessed as induction of IL-8 production by measuring concentration required to induce maximal response incubated for 12 hrs by multiplexed immunoassay. The following applies: filed as agonist. It is filed as cell-based. The gist of the method: as §2
Series [8] relates to CT26. The series can be described thus: Antitumor immunity against mouse CT26 cells implanted in BALB/c mouse assessed as increase in infiltration of CD8+ T cytotoxic lymphocytes at 25 ug, ip administered once a week with anti-PD-1 antibody for 23 days by flow cytometry analysis. It is filed as functional, organism-based. The settings on record: dose 25.0 µg, time 23.0 day. The procedure, abridged: as §1

Series [9] deals with CT26. The series can be described thus: Antitumor immunity against mouse CT26 cells implanted in BALB/c mouse assessed as increase in Teff/Treg ratio at 25 ug, ip administered once a week with anti-PD-1 antibody for 23 days by flow cytometry analysis. The settings on record: dose 25.0 µg, time 23.0 day. It counts as functional, organism-based. The gist of the method:
as §1

The target in series [10] is T1, TLR7 and TLR8 (Homo sapiens). The series can be described thus: Agonist activity at human TLR7/8 expressed in human PBMC cells assessed as induction of IP-10 production by measuring concentration required to induce maximal response incubated for 12 hrs by multiplexed immunoassay. It counts as cell-based. The following applies: filed as agonist. The gist of the method: as §2

Series [11] concerns CT26. The series can be described thus: Antitumor immunity against mouse CT26 cells implanted in BALB/c mouse assessed as increase in M1 to M2 like TAM ratio at 25 ug, ip administered once a week with anti-PD-1 antibodies for 23 days by flow cytometry analysis. It counts as functional, organism-based. The settings on record: dose 25.0 µg, time 23.0 day. The gist of the method:
as §1

The nature of series [12]: Toxicity in BALB/c mouse implanted with mouse CT26 cells assessed as decrease in body weight at 0.9 g, ip administered on day 4. It counts as organism-based. The settings on record: in vivo. The procedure, abridged: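 CT26 cells were grown in DMEM with 10% FBS at 37 °C, 5% CO2, and implanted subcutaneously in BALB/c mice. At a mean tumor volume of 100 mm³, mice were randomized (n = 5 per group). The TLR7/8 agonist was given ip at 25 μg once weekly, with or without anti-PD-1 antibody at 200 μg ip twice weekly. Body weight was tracked over time.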

Series [13] concerns the target T1, TLR7 and TLR8 (Homo sapiens). The series can be described thus: Agonist activity at human TLR7/8 expressed in human PBMC cells assessed as induction of IL-10 production by measuring concentration required to induce maximal response incubated for 12 hrs by multiplexed immunoassay. It counts as cell-based. The following applies: filed as agonist. The procedure, abridged:
as §2

The target is the same in series [14]. Nature of the series: Agonist activity at human TLR7/8 expressed in human PBMC cells assessed as induction of MIP-1alpha production by measuring concentration required to induce maximal response incubated for 12 hrs by multiplexed immunoassay. The settings on record: filed as agonist. It is filed as cell-based. The gist of the method: as §2
For series [15] the target is unchanged. Nature of the series: Agonist activity at human TLR7/8 expressed in human PBMC cells assessed as induction of TNFalpha production by measuring concentration required to induce maximal response incubated for 12 hrs by multiplexed immunoassay. The settings on record: filed as agonist. It is filed as cell-based. The procedure, abridged:
as §2

Series [16] can be described thus: Toxicity in BALB/c mouse implanted with mouse CT26 cells assessed as reduction in survival at 25 ug, ip administered once a week in presence of anti-PD-1 antibodies and measured 60 days post tumor implantation. It counts as organism-based. The following applies: in vivo, 1440 h, dose 25 µg, time 60 day. The procedure, abridged:
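Survival study in CT26-bearing BALB/c mice (n = 10 per group), treated from a tumor volume of 100 mm³. Dosing was 25 μg agonist ip once weekly plus anti-PD-1 antibody at 200 μg ip twice weekly; IgG isotype was the control. Mice were euthanized on signs of distress or at a total tumor size of 2000 mm³.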

The target in series [17] is T1, TLR7 and TLR8 (Homo sapiens). The series can be described thus: Agonist activity at human TLR7/8 expressed in human PBMC cells assessed as induction of MIP-1alpha production at 0.1 to 32 ug/ml incubated for 12 hrs by multiplexed immunoassay. The following applies: filed as agonist, dose 0.1-32 µg/ml. It is filed as cell-based. The procedure, abridged:
as §2

Series [18] is described as follows: Subacute toxicity in BALB/c mouse assessed as body weight loss at 1.73 g, ip administered as single dose. The following applies: in vivo. It is filed as organism-based. The gist of the method:
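Subacute study in BALB/c mice, with treated and control groups. Body weight was recorded every day. Spleens were weighed and photographed, and tissues were examined by H&E staining.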

For series [19], the target named is T1, TLR7 and TLR8 (Homo sapiens). The series can be described thus: Agonist activity at human TLR7/8 expressed in human PBMC cells assessed as induction of IL-12 production at 0.1 to 32 ug/ml incubated for 12 hrs by multiplexed immunoassay. It counts as cell-based. The settings on record: filed as agonist, dose 0.1-32 µg/ml. The procedure, abridged:
as §2

In series [20] the test system is CT26. Nature of the series: Antitumor activity against mouse CT26 cells implanted in BALB/c mouse assessed as tumor growth inhibition at 50 ug, ip administered once a week and measured every 3 days for 23 days relative to control. It is filed as functional. The settings on record: dose 50 µg; time 23 day. The gist of the method:
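Subcutaneous CT26 tumours were grown in BALB/c mice, with cells cultured in DMEM/10% FBS. At a mean tumour size of 100 mm³, mice were randomised (n = 5/group). Agonist was given ip once weekly; anti-PD-1 or IgG isotype was given ip at 200 μg twice weekly. Tumour volume (V = 1/2ab²) was measured every 3 days. Mice were euthanised at 2000 mm³.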

Series [21] is described as follows: Acute toxicity in BALB/c mouse assessed as mortality at 120 mg/kg, ip administered as single dose. It counts as organism-based. The following applies: in vivo.
The target in series [22] is T1, TLR7 and TLR8 (Homo sapiens). Nature of the series: Agonist activity at human TLR7/8 expressed in human PBMC cells assessed as induction of IFN-alpha2 production at 0.1 to 32 ug/ml incubated for 12 hrs by multiplexed immunoassay. It is filed as cell-based. The following applies: filed as agonist, dose 0.1-32 µg/ml. The procedure, abridged:
as §2

Series [23] has the same target. The series can be described thus: Agonist activity at human TLR7/8 expressed in human PBMC cells assessed as induction of IL-1beta production at 0.1 to 32 ug/ml incubated for 12 hrs by multiplexed immunoassay. It counts as cell-based. The following applies: filed as agonist, dose 0.1-32 µg/ml. The procedure, abridged:
as §2

Active and inactive are the calls of the source. No cut-off for these calls is given here.

On to `CCCCNc1nc(N)nc2ccc(Cc3ccc(CN(C)C)cc3)nc12`, for which the result in series [1], in series [4], in series [8], in [9] and in [11] was Active. Also, the ECmax in series [2], in [3], in series [5], in series [6], in series [7] and in series [10] was 0.1 µg/mL each time. In addition, the ECmax in series [13], in series [14] and in series [15] was 0.1 µg/mL throughout. The results for the Activity entry in series [12] and in series [16] were “Toxic” and “Non-Toxic”, respectively.
Regarding `COCCNc1nc(N)nc2ccc(Cc3ccc(CN(C)C)cc3)nc12`, the outcome in series [17], in [19], in series [22] and in series [23] was Active. Moreover, the Activity result in [18] and in [21] was “Toxic” each time. Moreover, the inhibition of tumour growth (TGI) in series [20] turned out to be 82.8%.

Values taken from ChEMBL document CHEMBL5036324 (J Med Chem, 2021).
